ChEMBL document CHEMBL1773009, “Red-fluorescent argininamide-type NPY Y1 receptor antagonists as pharmacological tools” (Bioorg Med Chem, 2011)
The source made the active and inactive calls. The rule behind the calls is not given here.

Key:
[1] = Chemical stability of the compound in DMSO at below 0 degC; type: physicochemical
[2] = target: T1, Neuropeptide Y receptor type 1 (Homo sapiens) (UniProt P25929); assay: Antagonist activity at Y1R in human HEL cells assessed as inhibition of pNPY induced [Ca2+] mobilisation; type: functional, cell-based
T1 sequence (whole entry): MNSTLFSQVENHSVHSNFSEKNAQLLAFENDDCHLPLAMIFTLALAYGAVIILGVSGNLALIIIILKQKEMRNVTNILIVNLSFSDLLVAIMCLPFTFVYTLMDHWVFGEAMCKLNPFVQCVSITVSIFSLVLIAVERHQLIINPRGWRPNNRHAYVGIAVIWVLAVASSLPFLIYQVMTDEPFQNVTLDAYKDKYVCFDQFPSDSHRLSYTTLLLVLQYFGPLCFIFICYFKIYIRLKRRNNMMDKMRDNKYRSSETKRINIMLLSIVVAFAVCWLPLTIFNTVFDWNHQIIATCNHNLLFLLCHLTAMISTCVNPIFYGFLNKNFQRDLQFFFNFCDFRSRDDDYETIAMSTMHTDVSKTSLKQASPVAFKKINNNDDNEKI

[3] = target: T2, Neuropeptide Y receptor type 1 (Homo sapiens, UniProt P25929); assay: Displacement of [3H]-UR-MK114 from Y1R in human SK-N-MC cells; type: cell-based
T2 sequence (P25929 whole entry): T1 sequence (whole entry)

[4] = target: T1, Neuropeptide Y receptor type 1 (Homo sapiens); assay: Antagonist activity at Y1R in human MCF-7 cells at 80 nM after 23 mins by fluorescence confocal microscopy; type: functional, cell-based; settings: MCF7
In short: (§1)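 MCF-7-Y1 cells (MCF-7 subclone with 2–3-fold higher Y1R expression) pretreated 48 or 72 h with 1 nM 17β-estradiol; live-cell confocal imaging of fluorescent ligand (50–80 nM) after 5–23 min at rt in Leibovitz L15; non-specific binding with excess BIBP 3226 (5 µM or 80–125-fold); autofluorescence control.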

[5] = target: T3, Neuropeptide Y receptor type 5 (Homo sapiens, UniProt Q15761); assay: Displacement of Dy-635-pNPY from human Y5R expressed in HEC-1B cells by flow cytometry
T3 sequence (Q15761 whole entry): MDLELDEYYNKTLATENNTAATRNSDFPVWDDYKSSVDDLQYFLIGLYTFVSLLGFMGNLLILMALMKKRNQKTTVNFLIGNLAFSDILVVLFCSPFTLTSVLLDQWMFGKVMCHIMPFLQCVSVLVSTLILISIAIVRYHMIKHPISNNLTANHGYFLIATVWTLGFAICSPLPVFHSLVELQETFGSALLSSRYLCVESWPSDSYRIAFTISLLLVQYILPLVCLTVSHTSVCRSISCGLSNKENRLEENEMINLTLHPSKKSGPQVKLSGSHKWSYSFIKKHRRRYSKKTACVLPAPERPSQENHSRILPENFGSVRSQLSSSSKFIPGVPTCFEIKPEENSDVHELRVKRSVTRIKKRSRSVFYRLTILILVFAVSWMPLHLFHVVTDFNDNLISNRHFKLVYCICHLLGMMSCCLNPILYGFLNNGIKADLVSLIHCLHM

[6] = target: T1, Neuropeptide Y receptor type 1 (Homo sapiens); assay: Antagonist activity at Y1R in human MCF-7 cells at 50 nM after 5 to 8 mins by fluorescence confocal microscopy; type: functional, cell-based; settings: MCF7; in short: as §1
[7] = Chemical stability in aqueous buffer assessed as compound decomposition after 90 mins at pH 7 by HPCL; type: physicochemical; settings: read-out: Activity
In short: (§2)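 Compound at 50 µM final (from 1 mM DMSO stock) in PBS pH 7.0, 20 °C; aliquots at 20 and 90 min diluted with acetonitrile/H2O/1% TFA, analysed by RP-HPLC (220 nm); release of parent argininamide quantified against a five-point calibration curve (0.3–25 µM).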

[8] = target: Neuropeptide Y receptor type 4 (Homo sapiens, UniProt P50391); assay: Displacement of Cy5-[K4]-hpp from human Y4R expressed in CHO cells by flow cytometry; type: cell-based
In short: (§3)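 Flow cytometric displacement of labelled peptides: Cy5-[K4]-hPP on CHO-Y4 cells; Dy-635-pNPY or Cy5-pNPY on CHO-Y2 and HEC-1B-Y5 cells. Test ligands only at 1 and 10 µM or at 0.3 and 1 µM; for the red-excitable ligand, its own fluorescence without peptide was subtracted.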

[9] = target: T2, Neuropeptide Y receptor type 1; assay: Displacement of [3H]-UR-MK114 from Y1R in human SK-N-MC cells by radioligand competition binding
[10] = Chemical stability in aqueous buffer assessed as compound decomposition after 20 mins at pH 7 by HPCL; type: physicochemical; settings: read-out: Activity; in short: as §2
[11] = target: T4, Neuropeptide Y receptor type 2 (Homo sapiens, UniProt P49146); assay: Displacement of Dy-635-pNPY from human Y2R expressed in CHO cells by flow cytometry; type: cell-based; in short: as §3
T4 sequence (P49146 whole entry): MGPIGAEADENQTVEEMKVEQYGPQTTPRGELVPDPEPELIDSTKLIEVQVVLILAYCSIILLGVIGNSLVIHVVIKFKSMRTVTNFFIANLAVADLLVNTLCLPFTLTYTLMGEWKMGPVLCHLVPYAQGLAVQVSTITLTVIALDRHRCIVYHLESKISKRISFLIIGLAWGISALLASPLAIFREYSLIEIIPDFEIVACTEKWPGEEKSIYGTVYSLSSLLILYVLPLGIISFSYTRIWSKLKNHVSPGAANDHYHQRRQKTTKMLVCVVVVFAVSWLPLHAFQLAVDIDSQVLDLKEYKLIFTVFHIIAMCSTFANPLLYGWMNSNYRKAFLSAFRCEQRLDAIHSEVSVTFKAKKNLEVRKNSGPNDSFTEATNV

Sequence of Neuropeptide Y receptor type 4 (P50391 whole entry): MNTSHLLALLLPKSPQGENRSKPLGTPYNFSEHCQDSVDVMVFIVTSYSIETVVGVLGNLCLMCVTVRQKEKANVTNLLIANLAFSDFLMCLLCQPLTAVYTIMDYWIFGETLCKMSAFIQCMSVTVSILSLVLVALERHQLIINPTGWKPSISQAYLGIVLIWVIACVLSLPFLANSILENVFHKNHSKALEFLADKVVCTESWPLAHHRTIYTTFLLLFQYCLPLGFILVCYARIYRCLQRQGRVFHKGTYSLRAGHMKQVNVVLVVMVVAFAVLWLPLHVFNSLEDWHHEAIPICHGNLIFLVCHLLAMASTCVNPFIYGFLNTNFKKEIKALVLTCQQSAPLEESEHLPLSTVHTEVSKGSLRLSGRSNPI

Cc1cc(/C=C/c2cc3c4c(c2)CCCN4CCC3)cc(C)[n+]1CCCCNC(=O)/N=C(/N)NCCC[C@@H](NC(=O)C(c1ccccc1)c1ccccc1)C(=O)NCc1ccc(O)cc1.O=C([O-])C(F)(F)F
Stability [1]: 12 months | Kb [2]: 7.2 nM | Ki [3]: 140 nM

NCCCCNC(=O)/N=C(/N)NCCC[C@@H](NC(=O)C(c1ccccc1)c1ccccc1)C(=O)NCc1ccc(O)cc1
Kb [2]: 16 nM | Ki [3]: 4.3 nM

NCCCCCC(=O)NC(N)=NCCC[C@@H](NC(=O)C(c1ccccc1)c1ccccc1)C(=O)NCc1ccc(O)cc1
Ki [3]: 19 nM

Cc1cc(/C=C/c2cc3c4c(c2)CCCN4CCC3)cc(C)[n+]1CCN(CCNC(=O)CCCNC(=O)CCCC(=O)/N=C(\N)NCCC[C@@H](NC(=O)C(c1ccccc1)c1ccccc1)C(=O)NCc1ccc(O)cc1)CCNC(=O)CCCNC(=O)CCCC(=O)/N=C(\N)NCCC[C@@H](NC(=O)C(c1ccccc1)c1ccccc1)C(=O)NCc1ccc(O)cc1.O=C([O-])C(F)(F)F
Activity [4]: Active | Stability [1]: 12 months | Kb [2]: 1 nM | Ki [3]: 56 nM

NCCCCCC(=O)/N=C(/N)NCCC[C@@H](NC(=O)C(c1ccccc1)c1ccccc1)C(=O)NCc1ccc(O)cc1
Kb [2]: 95 nM

Cc1cc(/C=C/c2cc3c4c(c2)CCCN4CCC3)cc(C)[n+]1CCCNC(=O)CCCC(=O)/N=C(/N)NCCC[C@@H](NC(=O)C(c1ccccc1)c1ccccc1)C(=O)NCc1ccc(O)cc1.O=C([O-])C(F)(F)F
Stability [1]: 12 months | Kb [2]: 11 nM | Ki [3]: 38 nM

Cc1cc(/C=C/c2cc3c4c(c2)CCCN4CCC3)cc(C)[n+]1CCNC(=O)CCCC(=O)/N=C(/N)NCCC[C@@H](NC(=O)C(c1ccccc1)c1ccccc1)C(=O)NCc1ccc(O)cc1.O=C([O-])C(F)(F)F
IC50 [5]: > 10 µM | Ki [5]: > 5 µM | Activity [6]: Active | Stability [1]: 12 months | degraded at 1.5 h [7]: 2.6% | IC50 [8]: > 10 µM | Ki [8]: > 3 µM | Kb [2]: 6 nM | Ki [9]: 22 nM | degraded at 20 min [10]: 1% | IC50 [11]: > 10 µM | Ki [11]: > 3 µM | Ki [3]: 22 nM

Cc1cc(/C=C/c2cc3c4c(c2)CCCN4CCC3)cc(C)[n+]1CCN(CCNC(=O)CCCCCCC(=O)/N=C(\N)NCCC[C@@H](NC(=O)C(c1ccccc1)c1ccccc1)C(=O)NCc1ccc(O)cc1)CCNC(=O)CCCCCCC(=O)/N=C(\N)NCCC[C@@H](NC(=O)C(c1ccccc1)c1ccccc1)C(=O)NCc1ccc(O)cc1.O=C([O-])C(F)(F)F
Stability [1]: 12 months | Kb [2]: 0.6 nM | Ki [3]: 100 nM

Cc1cc(/C=C/c2cc3c4c(c2)CCCN4CCC3)cc(C)[n+]1CCOCCOCCOCCC(=O)/N=C(/N)NCCC[C@@H](NC(=O)C(c1ccccc1)c1ccccc1)C(=O)NCc1ccc(O)cc1.O=C([O-])C(F)(F)F
Stability [1]: 12 months | Kb [2]: 4.1 nM | Ki [3]: 97 nM

CN(C)c1ccc(/C=C/C=C/c2sc3ccccc3[n+]2CCCC(=O)ON2C(=O)CCC2=O)cc1.O=C([O-])C(F)(F)F
Stability [1]: 12 months

Cc1cc(/C=C/C=C/c2ccc(N(C)C)cc2)cc(C)[n+]1CCOCCOCC(=O)/N=C(/N)NCCC[C@@H](NC(=O)C(c1ccccc1)c1ccccc1)C(=O)NCc1ccc(O)cc1.O=C([O-])C(F)(F)F
Activity [6]: Active | Stability [1]: 12 months | Kb [2]: 11 nM | Ki [3]: 24 nM

CN(C)c1ccc(/C=C/C=C/c2sc3ccccc3[n+]2CCCC(=O)NCCNC(=O)CCCC(=O)/N=C(/N)NCCC[C@@H](NC(=O)C(c2ccccc2)c2ccccc2)C(=O)NCc2ccc(O)cc2)cc1.O=C([O-])C(F)(F)F
Stability [1]: 12 months | Kb [2]: 2.4 nM | Ki [3]: 42 nM

CN(C)c1ccc(/C=C/C=C/c2sc3ccccc3[n+]2CCCC(=O)O)cc1.O=C([O-])C(F)(F)F
Stability [1]: 12 months

N=C(N)N(CCC[C@@H](NC(=O)C(c1ccccc1)c1ccccc1)C(=O)NCc1ccc(O)cc1)C(=O)NCCCCN
Kb [2]: 510 nM | Ki [3]: 38 nM

Cc1cc(/C=C\C=C2\N(C)c3ccc4ccccc4c3C2(C)C)cc(C)[n+]1CCOCCOCCNC(=O)CCCCCCC(=O)/N=C(/N)NCCC[C@@H](NC(=O)C(c1ccccc1)c1ccccc1)C(=O)NCc1ccc(O)cc1.O=C([O-])C(F)(F)F
Stability [1]: 12 months | Kb [2]: 7.8 nM | Ki [3]: 130 nM

Cc1cc(/C=C/c2cc3c4c(c2)CCCN4CCC3)cc(C)[n+]1CCN(CCNC(=O)CCCCC(=O)/N=C(\N)NCCC[C@@H](NC(=O)C(c1ccccc1)c1ccccc1)C(=O)NCc1ccc(O)cc1)CCNC(=O)CCCCC(=O)/N=C(\N)NCCC[C@@H](NC(=O)C(c1ccccc1)c1ccccc1)C(=O)NCc1ccc(O)cc1.O=C([O-])C(F)(F)F
Stability [1]: 12 months | degraded at 1.5 h [7]: < 0.5% | Kb [2]: 1.2 nM | degraded at 20 min [10]: 0% | Ki [3]: 61 nM

Cc1cc(/C=C/c2cc3c4c(c2)CCCN4CCC3)cc(C)[n+]1CCCCCC(=O)/N=C(/N)NCCC[C@@H](NC(=O)C(c1ccccc1)c1ccccc1)C(=O)NCc1ccc(O)cc1.O=C([O-])C(F)(F)F
Stability [1]: 12 months | Ki [3]: 29 nM

Cc1cc(/C=C/C=C2\N(C)c3ccc4ccccc4c3C2(C)C)cc(C)[n+]1CCOCCOCCNC(=O)CCCC(=O)/N=C(/N)NCCC[C@@H](NC(=O)C(c1ccccc1)c1ccccc1)C(=O)NCc1ccc(O)cc1.O=C([O-])C(F)(F)F
Stability [1]: 12 months | Kb [2]: 6.8 nM | Ki [3]: 96 nM

Cc1cc(/C=C/c2cc3c4c(c2)CCCN4CCC3)cc(C)[n+]1CCCCCC(=O)/N=C(/N)NCCC[C@@H](NC(=O)C(c1ccccc1)c1ccccc1)C(=O)NCc1ccc(CNC(N)=O)cc1.O=C([O-])C(F)(F)F
Activity [6]: Active | Stability [1]: 12 months | degraded at 1.5 h [7]: < 0.5% | Kb [2]: 12 nM | degraded at 20 min [10]: 0% | Ki [3]: 23 nM

Cc1cc(/C=C/C=C/c2ccc(N(C)C)cc2)cc(C)[n+]1CCCCNC(=O)/N=C(/N)NCCC[C@@H](NC(=O)C(c1ccccc1)c1ccccc1)C(=O)NCc1ccc(O)cc1.O=C([O-])C(F)(F)F
Stability [1]: 12 months | Kb [2]: 7.6 nM | Ki [3]: 150 nM

Cc1cc(/C=C/C=C2\N(C)c3ccc4ccccc4c3C2(C)C)cc(C)[n+]1CCOCCOCCNC(=O)CCCCC(=O)/N=C(/N)NCCC[C@@H](NC(=O)C(c1ccccc1)c1ccccc1)C(=O)NCc1ccc(O)cc1.O=C([O-])C(F)(F)F
Stability [1]: 12 months | Kb [2]: 8 nM | Ki [3]: 130 nM

Cc1cc(/C=C/C=C/c2ccc(N(C)C)cc2)cc(C)[n+]1CCCCCC(=O)/N=C(/N)NCCC[C@@H](NC(=O)C(c1ccccc1)c1ccccc1)C(=O)NCc1ccc(O)cc1.O=C([O-])C(F)(F)F
Stability [1]: 12 months | Kb [2]: 3.7 nM | Ki [3]: 50 nM
